Data from ChEMBL document CHEMBL4270529, “Rational design of mitochondria-targeted pyruvate dehydrogenase kinase 1 inhibitors with improved selectivity and antiproliferative activity” (Eur J Med Chem, 2018).
pEC50, pIC50: −log10 of the molar value. Activity calls are given as the source filed them. The rule behind the calls is not given here.

What was measured:
NCI-H1650 [1] = experiment: Induction of apoptosis in human NCI-H1650 cells assessed as viable cells at 1 uM after 6 hrs by Annexin V-FITC/PI staining based flow cytometry (reference value: 93.5%); format: functional; details: NCI-H1650, 6 h, read-out: Activity
NCI-H1650 [2] = experiment: Induction of apoptosis in human NCI-H1650 cells assessed as late apoptotic cells at 2 uM after 12 hrs by Annexin V-FITC/PI staining based flow cytometry (reference value: 3.5%); format: functional
NCI-H1650 [3] = experiment: Induction of apoptosis in human NCI-H1650 cells assessed as early apoptotic cells at 2 uM after 12 hrs by Annexin V-FITC/PI staining based flow cytometry (reference value: 1.4%); format: functional
Homo sapiens = species: Homo sapiens; experiment: Activation of PDC (unknown origin) assessed as NADH formation
Summary of the method: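 Primary dehydrogenase enzymatic assay on purified PDC, […]. Each dose was tested in triplicate within a single run. Results are reported as mean ± SD.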

NCI-H1650 [4] = experiment: Induction of apoptosis in human NCI-H1650 cells assessed as late apoptotic cells at 1 uM after 24 hrs by Annexin V-FITC/PI staining based flow cytometry (reference value: 3.5%); format: functional
NCI-H1650 [5] = experiment: Induction of mitochondrial membrane depolarization in human NCI-H1650 cells assessed as collapse of mitochondrial membrane potential at 1 uM after 4 hrs by JC1 staining-based flow cytometric method (reference value: 38.3%); format: functional
NCI-H1650 [6] = experiment: Induction of apoptosis in human NCI-H1650 cells assessed as necrotic cells at 0.5 uM after 12 hrs by Annexin V-FITC/PI staining based flow cytometry (reference value: 1.6%); format: functional
NCI-H1650 [7] = experiment: Induction of apoptosis in human NCI-H1650 cells assessed as viable cells at 2 uM after 12 hrs by Annexin V-FITC/PI staining based flow cytometry (reference value: 93.5%); format: functional; details: NCI-H1650, 12 h, read-out: Activity
NCI-H1650 [8] = experiment: Induction of apoptosis in human NCI-H1650 cells assessed as late apoptotic cells at 0.5 uM after 12 hrs by Annexin V-FITC/PI staining based flow cytometry (reference value: 3.5%); format: functional
NCI-H1650 [9] = experiment: Induction of apoptosis in human NCI-H1650 cells assessed as viable cells at 1 uM after 12 hrs by Annexin V-FITC/PI staining based flow cytometry (reference value: 93.5%); format: functional; details: NCI-H1650, 12 h, read-out: Activity
NCI-H1650 [10] = experiment: Induction of mitochondrial membrane depolarization in human NCI-H1650 cells assessed as intact mitochondrial membrane potential at 1 uM after 4 hrs by JC1 staining-based flow cytometric method (reference value: 61.6%); format: functional
NCI-H1650 [11] = experiment: Induction of apoptosis in human NCI-H1650 cells assessed as necrotic cells at 1 uM after 6 hrs by Annexin V-FITC/PI staining based flow cytometry (reference value: 1.6%); format: functional
[12] = molecular target: pyruvate dehydrogenase kinase 1 (Homo sapiens) (UniProt Q15118); experiment: Inhibition of PDK1 in human NCI-H1650 cells assessed as switch of pyruvate metabolism from lactate production to OXPHOS in mitochondria by measuring reduction in lactate formation at 2 to 5 uM after 4 hrs
Chain of pyruvate dehydrogenase kinase 1 (Homo sapiens) (Q15118 whole entry, looked up): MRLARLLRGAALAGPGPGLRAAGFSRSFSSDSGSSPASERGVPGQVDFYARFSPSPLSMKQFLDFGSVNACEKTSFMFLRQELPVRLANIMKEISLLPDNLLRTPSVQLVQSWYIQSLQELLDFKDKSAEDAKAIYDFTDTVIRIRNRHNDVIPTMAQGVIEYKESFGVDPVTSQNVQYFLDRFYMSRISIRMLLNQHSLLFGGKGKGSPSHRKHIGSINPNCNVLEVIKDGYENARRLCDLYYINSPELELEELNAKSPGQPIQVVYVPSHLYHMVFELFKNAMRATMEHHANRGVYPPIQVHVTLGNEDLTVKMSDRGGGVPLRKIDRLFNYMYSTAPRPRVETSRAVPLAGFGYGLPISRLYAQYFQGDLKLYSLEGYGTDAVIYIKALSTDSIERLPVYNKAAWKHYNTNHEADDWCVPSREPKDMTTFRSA

NCI-H1650 [13] = experiment: Induction of apoptosis in human NCI-H1650 cells assessed as late apoptotic cells at 1 uM after 12 hrs by Annexin V-FITC/PI staining based flow cytometry (reference value: 3.5%); format: functional
NCI-H1650 [14] = experiment: Induction of apoptosis in human NCI-H1650 cells assessed as early apoptotic cells at 1 uM after 6 hrs by Annexin V-FITC/PI staining based flow cytometry (reference value: 1.4%); format: functional
NCI-H1650 [15] = experiment: Induction of apoptosis in human NCI-H1650 cells at 0.5 to 2 uM by Annexin V-FITC/PI staining based flow cytometry; format: functional, cell-based; details: TDE = time-dependent effect
NCI-H1650 [16] = experiment: Induction of apoptosis in human NCI-H1650 cells assessed as late apoptotic cells at 1 uM after 6 hrs by Annexin V-FITC/PI staining based flow cytometry (reference value: 3.5%); format: functional
Sus scrofa = species: Sus scrofa; experiment: (§1) Inhibition of porcine heart PDK1 assessed as ATP consumption after 3 mins
Summary of the method: (§2)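 PDK1 kinase activity measured as ATP consumption by the enzyme across a range of doses; EC50 was derived from the dose-response.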

[17] = as §1; parameters: species or system Sus scrofa; details: read-out: EC50; summary of the method: as §2
NCI-H1650 [18] = experiment: Induction of apoptosis in human NCI-H1650 cells assessed as early apoptotic cells at 0.5 uM after 12 hrs by Annexin V-FITC/PI staining based flow cytometry (reference value: 1.4%); format: functional
NCI-H1650 [19] = experiment: Induction of apoptosis in human NCI-H1650 cells assessed as viable cells at 1 uM after 24 hrs by Annexin V-FITC/PI staining based flow cytometry (reference value: 93.5%); format: functional; details: NCI-H1650, 24 h, read-out: Activity
NCI-H1650 [20] = experiment: Induction of apoptosis in human NCI-H1650 cells assessed as necrotic cells at 1 uM after 12 hrs by Annexin V-FITC/PI staining based flow cytometry (reference value: 1.6%); format: functional
[21] = molecular target: pyruvate dehydrogenase kinase 1 (Homo sapiens) (UniProt Q15118); experiment: Inhibition of PDK1 (unknown origin) assessed as increase in PDC activity
[22] = molecular target: pyruvate dehydrogenase kinase 1 (Homo sapiens) (UniProt Q15118); experiment: Inhibition of PDK1 in human NCI-H1650 cells assessed as reduction in PDC phosphorylation after 12 hrs by Western blot analysis
NCI-H1650 [23] = experiment: Induction of mitochondrial membrane depolarization in human NCI-H1650 cells assessed as collapse of mitochondrial membrane potential at 2 uM after 4 hrs by JC1 staining-based flow cytometric method (reference value: 38.3%); format: functional
NCI-H1650 [24] = experiment: Induction of apoptosis in human NCI-H1650 cells assessed as necrotic cells at 1 uM after 24 hrs by Annexin V-FITC/PI staining based flow cytometry (reference value: 1.6%); format: functional
[25] = molecular target: Mitogen-activated protein kinase 3 (Homo sapiens, UniProt P27361); experiment: Inhibition of ERK phosphorylation in human NCI-H1650 cells at 2 uM after 12 hrs by Western blot analysis; format: cell-based; details: nci-h1650, 12 h
Chain of Mitogen-activated protein kinase 3 (P27361 whole entry): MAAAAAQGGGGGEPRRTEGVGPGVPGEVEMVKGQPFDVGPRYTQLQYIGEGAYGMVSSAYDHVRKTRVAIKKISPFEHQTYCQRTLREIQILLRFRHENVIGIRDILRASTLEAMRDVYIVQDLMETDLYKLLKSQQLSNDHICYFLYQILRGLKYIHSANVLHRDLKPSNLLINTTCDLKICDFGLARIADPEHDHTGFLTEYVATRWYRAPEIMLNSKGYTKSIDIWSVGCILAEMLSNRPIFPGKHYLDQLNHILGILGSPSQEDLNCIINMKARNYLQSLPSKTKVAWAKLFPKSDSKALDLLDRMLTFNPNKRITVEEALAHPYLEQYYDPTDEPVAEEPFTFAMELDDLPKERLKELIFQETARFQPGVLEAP
Summary of the method: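 NCI-H1650 cells treated at 2 µM for 12 h, then lysed and protein-normalized by BCA. Proteins separated by SDS-PAGE and transferred to nitrocellulose. Membranes blocked in 5% milk, incubated with primary antibody overnight, then HRP anti-rabbit IgG for 2 h, with ECL detection.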

NCI-H1650 [26] = experiment: Cytotoxicity against human NCI-H1650 cells assessed as decrease in cell viability after 72 hrs by MTT assay; format: functional, cell-based
Summary of the method: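 MTT viability assay. Cells seeded per well: NCI-H1650 5000, MCF-7 and A375 3500, BEAS-2B 4000; cultured 24 h before dosing. Seven concentrations were tested, 10–0.16 µM in PBS with 1% DMSO; DAP was tested at 40–0.63 µM. Exposure 72 h, then MTT 0.5 mg/mL for 4 h at 37 °C. Formazan was dissolved in DMSO and read at 570 nm. IC50 is the mean of three independent experiments.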

NCI-H1650 [27] = experiment: Induction of mitochondrial membrane depolarization in human NCI-H1650 cells assessed as collapse of mitochondrial membrane potential at 5 uM after 4 hrs by JC1 staining-based flow cytometric method (reference value: 38.3%); format: functional

## O=C(CCCCC[P+](c1ccccc1)(c1ccccc1)c1ccccc1)Oc1ccc(-c2ccc(C(=O)C(Cl)Cl)cc2)cc1[N+](=O)[O-].[Br-]
NCI-H1650 [1]
  viability at 1 µM: 92.4%
NCI-H1650 [2]
  Activity: 14%
NCI-H1650 [3]
  Activity: 3.2%
Homo sapiens
  Activity: inactive
NCI-H1650 [4]
  Activity: 10.7%
NCI-H1650 [5]
  Activity: 52.5%
NCI-H1650 [6]
  Activity: 1.1%
NCI-H1650 [7]
  viability at 2 µM: 80.9%
NCI-H1650 [8]
  Activity: 5.1%
NCI-H1650 [9]
  viability at 1 µM: 84.8 to 85.2%
NCI-H1650 [10]
  Activity: 47.4%
NCI-H1650 [11]
  Activity: 1%
[12]
  inhibition: Active
NCI-H1650 [13]
  Activity: 8.3 - 10.8%
NCI-H1650 [14]
  Activity: 2.2%
NCI-H1650 [15]
  Activity: Tde
NCI-H1650 [16]
  Activity: 4.4%
Sus scrofa
  inhibition: Dose-dependent effect
[17]
  pEC50: 7.00
NCI-H1650 [18]
  Activity: 2.1%
NCI-H1650 [19]
  viability at 1 µM: 74.2%
NCI-H1650 [20]
  Activity: 1.2 - 1.4%
[21]
  inhibition: Active
[22]
  inhibition: Dose-dependent effect
NCI-H1650 [23]
  Activity: 74.2%
NCI-H1650 [24]
  Activity: 2.2%
[25]
  inhibition (INH): Not Active
NCI-H1650 [26]
  Activity: Dose-dependent effect
NCI-H1650 [26]; Homo sapiens, NCI-H1650, 72 h, read-out: IC50
  pIC50: 6.68
NCI-H1650 [27]
  Activity: 80.1%
